{"data": "Measurements gathered from unrelated publications", "PIK3CG": "Phosphatidylinositol 4,5-bisphosphate 3-kinase catalytic subunit gamma isoform (PIK3CG, Homo sapiens, UniProt P48736)", "PTGS2": "Prostaglandin G/H synthase 2 (PTGS2, Homo sapiens, UniProt P35354)", "CHRM3": "Muscarinic acetylcholine receptor M3 (CHRM3, Homo sapiens, UniProt P20309)", "Inositol-tetrakisphosphate 1-kinase": "Inositol-tetrakisphosphate 1-kinase (Homo sapiens, UniProt Q13572)", "note": "Lines come from different studies, so protocols differ."}
{"Compound": "CN(C)C(=O)c1cc2cnc(Nc3cncc(-c4cccc5c(=O)cc(N6CCOCC6)oc45)c3)nc2n1C1CCCC1", "target": "PIK3CG", "assay": "enzyme activity, inhibitor, radiometric", "IC50 [µM]": 6.11}
{"Compound": "NS(=O)(=O)c1ccc(-n2nc(C(=O)NN=Cc3ccc(O)cc3)cc2-c2ccccc2)cc1", "target": "PTGS2", "assay": "enzyme activity, inhibitor", "IC50 [µM]": 1.42}
{"Compound": "CC(C)N(CCC(=O)c1ccc2ccccc2c1)Cc1ccccc1", "target": "Retinal dehydrogenase 2 (ALDH1A2, Homo sapiens, UniProt O94788)", "assay": "enzyme activity, inhibitor, fluorescence", "conditions": "15 min, pH 7.5", "IC50 [µM]": "< 10"}
{"Compound": "O=C1C(=Nc2ccccc2Br)c2ccccc2N1Cc1ccccc1", "target": "PIK3CG", "assay": "enzyme activity, inhibitor, ADP detection", "IC50 [µM]": 0.0076}
{"Compound": "NS(=O)(=O)c1ccc(-n2nc(C(=O)NN3C(=O)c4ccccc4C3=O)cc2-c2ccccc2)cc1", "target": "PTGS2", "assay": "enzyme activity, inhibitor", "IC50 [µM]": 2.64}
{"Compound": "O=C1C(=Nc2ccccc2I)c2ccccc2N1Cc1ccc([N+](=O)[O-])cc1", "target": "PIK3CG", "assay": "enzyme activity, inhibitor, ADP detection", "IC50 [µM]": 0.00152}
{"Compound": "FC(F)(F)CN1CC(n2cc(Oc3ccn4nc(Cl)cc4n3)cn2)C1", "target": "Very long chain fatty acid elongase 7 (Homo sapiens, UniProt A1L3X0)", "assay": "enzyme activity, inhibitor", "IC50 [µM]": "> 99"}
{"Compound": "NS(=O)(=O)c1ccc(-n2nc(-c3nnc(CCl)o3)cc2-c2ccccc2)cc1", "target": "PTGS2", "assay": "enzyme activity, inhibitor", "IC50 [µM]": 2.64}
{"Compound": "CN(C)C(=O)c1cc2cnc(Nc3ccc(-c4cccc5c(=O)cc(N6CCOCC6)oc45)cc3)nc2n1C1CCCC1", "target": "PIK3CG", "assay": "enzyme activity, inhibitor, radiometric", "IC50 [µM]": "> 10"}
{"Compound": "COc1cc(NC(=O)c2cnn(-c3ccc([N+](=O)[O-])cc3)c2C(F)(F)F)cc(OC)c1OC", "target": "PTGS2", "assay": "enzyme activity, inhibitor", "IC50 [µM]": 4.82}
{"Compound": "O=C(CCNC(=O)CNC(=O)CC(c1ccccc1)(c1ccccc1)c1ccccc1)NC[C@H]1CCCN(Cc2ccc(F)cc2)C1", "target": "CHRM3", "assay": "ligand displacement, radioligand", "conditions": "cell membranes", "IC50 [µM]": 0.4}
{"Compound": "Nc1ncnc2c1ncn2C1CCCC1", "target": "Inositol-tetrakisphosphate 1-kinase", "assay": "enzyme activity, inhibitor", "IC50 [µM]": 0.026}
{"Compound": "C=CCN1C(=O)C(=Nc2cccc(C)c2)c2ccccc21", "target": "PIK3CG", "assay": "enzyme activity, inhibitor, ADP detection", "IC50 [µM]": 0.0243}
{"Compound": "COc1ccc(-c2cc(=O)c3ccc(Nc4ncc5cc(C(=O)N(C)C)n(C6CCCC6)c5n4)cc3o2)cc1", "target": "PIK3CG", "assay": "enzyme activity, inhibitor, radiometric", "IC50 [µM]": 6.03}
{"Compound": "Nc1ncnc2c1ncn2[C@@H]1O[C@H](CO)C[C@H]1O", "target": "Inositol-tetrakisphosphate 1-kinase", "assay": "enzyme activity, inhibitor", "IC50 [µM]": 3.1}
{"Compound": "O=C(CCc1ccc(Cl)cc1)N1C(=O)C(=Nc2ccc(Cl)cc2Br)c2ccccc21", "target": "PIK3CG", "assay": "enzyme activity, inhibitor, ADP detection", "IC50 [µM]": 0.00965}
{"Compound": "CN(C)C(=O)c1cc2cnc(Nc3ccc4c(=O)cc(N5CCOCC5)oc4c3)nc2n1C1CCCC1", "target": "PIK3CG", "assay": "enzyme activity, inhibitor, radiometric", "IC50 [µM]": 0.461}
{"Compound": "Cc1cccc(N=C2C(=O)N(Cc3cccc(Cl)c3)c3ccccc32)c1", "target": "PIK3CG", "assay": "enzyme activity, inhibitor, ADP detection", "IC50 [µM]": 0.00096}
{"Compound": "CN(C)C(=O)c1cc2cnc(Nc3ccc(-c4cccc5c(=O)cc(N6CCNCC6)oc45)cc3)nc2n1C1CCCC1", "target": "PIK3CG", "assay": "enzyme activity, inhibitor, radiometric", "IC50 [µM]": "> 10"}
{"Compound": "Nc1ncnc2c1cnn2C1CCCCC1", "target": "Inositol-tetrakisphosphate 1-kinase", "assay": "enzyme activity, inhibitor", "IC50 [µM]": 3.2}
{"Compound": "O=C1Nc2ccccc2C1=Nc1ccccc1I", "target": "PIK3CG", "assay": "enzyme activity, inhibitor, ADP detection", "IC50 [µM]": 0.00388}
{"Compound": "NS(=O)(=O)c1ccc(-n2nc(C(=O)NN=Cc3ccccc3O)cc2-c2ccccc2)cc1", "target": "PTGS2", "assay": "enzyme activity, inhibitor", "IC50 [µM]": 1.55}
{"Compound": "CN(C)C(=O)c1cc2cnc(Nc3cc(C(F)(F)F)c(-c4ccc5c(=O)cc(N6CCOCC6)oc5c4)cn3)nc2n1C1CCCC1", "target": "PIK3CG", "assay": "enzyme activity, inhibitor, radiometric", "IC50 [µM]": "> 10"}
{"Compound": "O=C(CCNC(=O)CNC(=O)CC(c1ccccc1)(c1ccccc1)c1ccccc1)NCC1CCN(Cc2ccc(F)cc2)CC1", "target": "CHRM3", "assay": "ligand displacement, radioligand", "conditions": "cell membranes", "IC50 [µM]": 15.1}
{"Compound": "Nc1ncnc2c1ncn2C1CCCO1 (stereo not drawn)", "target": "Inositol-tetrakisphosphate 1-kinase", "assay": "enzyme activity, inhibitor, ADP detection", "IC50 [µM]": 0.92}
{"Compound": "CN(C)C(=O)c1cc2cnc(Nc3cccc4c(=O)cc(N5CCOCC5)oc34)nc2n1C1CCCC1", "target": "PIK3CG", "assay": "enzyme activity, inhibitor, radiometric", "IC50 [µM]": 1.42}
{"Compound": "c1ccc(COc2[nH]cnc3ncnc2-3)cc1", "target": "Inositol-tetrakisphosphate 1-kinase", "assay": "enzyme activity, inhibitor", "IC50 [µM]": 5.3}
{"Compound": "COc1ccc(C=NNC(=O)c2cc(-c3ccccc3)n(-c3ccc(S(N)(=O)=O)cc3)n2)cc1OC", "target": "PTGS2", "assay": "enzyme activity, inhibitor", "IC50 [µM]": 4.61}
{"Compound": "O=C1C(=Nc2ccc(Cl)cc2)c2ccccc2N1Cc1ccc([N+](=O)[O-])cc1", "target": "PIK3CG", "assay": "enzyme activity, inhibitor, ADP detection", "IC50 [µM]": 0.0012}
{"Compound": "Nc1ncnc2c1ncn2[C@@H]1O[C@H](CO)[C@@H](O)[C@@H]1F", "target": "Inositol-tetrakisphosphate 1-kinase", "assay": "enzyme activity, inhibitor", "IC50 [µM]": 0.86}
{"Compound": "C=CC(=O)N1CCN(c2nc(=O)n(-c3c(C)ccnc3C(C)C)c3nc(-c4c(O)cccc4F)c(F)cc23)[C@@H](C)C1", "target": "GTPase NRas (NRAS, Homo sapiens, UniProt P01111, C181S/C186S/G12C)", "assay": "enzyme activity, inhibitor", "IC50 [µM]": 0.0572}
{"Compound": "O=C1C(=Nc2ccccc2I)c2ccccc2N1Cc1ccc(Br)cc1", "target": "PIK3CG", "assay": "enzyme activity, inhibitor, ADP detection", "IC50 [µM]": 0.0058}
{"Compound": "CN(C)C(=O)c1cc2cnc(Nc3cc(C(F)(F)F)c(-c4cccc5c(=O)cc(N6CCOCC6)oc45)cn3)nc2n1C1CCCC1", "target": "PIK3CG", "assay": "enzyme activity, inhibitor, radiometric", "IC50 [µM]": "> 10"}
